Data on 13 compounds can be found in ChEMBL document CHEMBL1152681, “Natural and synthetic 2'-hydroxy-chalcones and aurones: synthesis, characterization and evaluation of the antioxidant and soybean lipoxygenase inhibitory activity” (Bioorg Med Chem, 2009).

Assay [1] in a line: Antioxidant activity assessed as inhibition of AAPH-induced lipid peroxidation at 10 uM by uV spectrophotometry. It counts as functional. The essentials: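 Aqueous linoleic acid dispersion (16 mM, 10 µL) in 0.05 M phosphate buffer pH 7.4, prethermostated at 37 °C. Oxidation started under air with AAPH (40 mM solution, 50 µL) and run with 10 µL compound aliquots. The control contained the same DMSO level. The rate of conjugated diene hydroperoxide formation was followed by the rise in absorbance at 234 nm at 37 °C.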

For assay [2], the system named is Radical scavenging activity. The experiment in a line: Antioxidant activity assessed as DPPH radical scavenging activity at 100 uM after 60 mins. It counts as functional. The essentials: (§1)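 DPPH (0.05 mM) in absolute ethanol; compounds in DMSO added to final 0.1 mM. Mixture shaken vigorously and left 20 min or 60 min. Absorbance read at 517 nm and percent activity calculated. Three replicates, averaged.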

A short description of assay [3]: Antioxidant activity assessed as hydrogen peroxide scavenging activity by peroxyoxalate chemiluminescent method. It counts as functional.
The test system of assay [4] is Radical scavenging activity. As to the kind of experiment: Antioxidant activity assessed as DPPH radical scavenging activity at 100 uM after 20 mins. It counts as functional. The essentials:
as §1

A further assay has as its system Glycine max. As to the kind of experiment: Inhibition of soybean 5-lipoxygenase at 100 uM by UV-absorbance based enzyme assay. The essentials: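 Soybean lipoxygenase (enzyme solution 1/9 × 10^-4 w/v in saline) incubated at room temperature with sodium linoleate and compound in DMSO, in Tris buffer pH 9. Conversion to 13-hydroperoxylinoleic acid recorded at 234 nm and compared with a standard inhibitor.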

The test system of assay [5] is Radical scavenging activity. As to the kind of experiment: Antioxidant activity assessed as DPPH radical scavenging activity at 50 uM after 20 mins. It is filed as functional. In general terms: Loss of DPPH colour is used to gauge radical scavenging.
A short description of assay [6]: Antioxidant activity assessed as hydroxyl radical scavenging activity at 100 uM. It counts as functional. The method, boiled down: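 Fe3+/ascorbic acid-generated hydroxyl radicals detected by the Nash method as formaldehyde formed from DMSO oxidation. The mixture held EDTA 0.1 mM, Fe3+ 167 µM, DMSO 33 mM, test compound 0.1 mM and ascorbic acid 10 mM in 50 mM phosphate buffer pH 7.4. Incubated 30 min at 37 °C, then stopped with CCl3COOH (17% w/v). Trolox was the standard.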

The nature of assay [7]: Antioxidant activity assessed as superoxide anion radical scavenging activity at 10 uM. It is filed as functional. The essentials: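 Non-enzymatic superoxide generation from PMS/NADH/air-oxygen, measured by NBT reduction. Compounds preincubated 2 min before NADH was added. Mixture of 3 µM PMS, 78 µM NADH and 25 µM NBT in phosphate buffer pH 7.4, incubated 2 min at room temperature. Absorbance read at 560 nm against a PMS-containing blank. Caffeic acid was the standard.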

Assay [8] concerns Radical scavenging activity. As to the kind of experiment: Antioxidant activity assessed as DPPH radical scavenging activity at 50 uM after 60 mins. It counts as functional.

Broadly, the inhibition is the drop in the measured response relative to a control, in per cent. Broadly, the IC50 is the concentration that gives 50% inhibition.

Molecules are shown by their SMILES.

`O=C(/C=C/c1ccc(O)c(O)c1)c1c(O)cc(O)cc1O` [3,4,2',4',6'-PENTAHYDROXYCHALCONE]: the inhibition (in assay [1]; in the assay with Glycine max) was 0% in each case. Besides, the Activity worked out at 94.9% in [2] and 100% in assay [4]. The IC50 in assay [3] is 76 µM.

As to `O=C1/C(=C/c2ccc(Cl)cc2)Oc2ccccc21`, the figures for the inhibition (in assay [1]; with Glycine max) were 46.4% and 26.4%, respectively. Moreover, the Activity was 11.1% in assay [5]; 76.2% in [2]; 0% in assay [6]; 89.5% in assay [7]; 10.3% in [8]; 49.3% in [4]. In addition, the IC50 in assay [3] was determined as 4140 µM.

For `COc1cc(O)c(C(=O)/C=C/c2ccc(OC)c(OC)c2)c(OC)c1`, the inhibition in assay [1] amounted to 73.6%; in the assay on Glycine max it was 1.6%. Moreover, the Activity in [5] came to 0%; in [2] it was 20.8%; in [6] it was 42.2%; in assay [7] it was 86.8%; in assay [8], 0%; in assay [4], 12.9%. The IC50 in assay [3] turned out to be 88 µM.

`COc1ccc(/C=C/C(=O)c2c(O)cc(OC)cc2OC)cc1` [FLAVOKAWAIN A]: the inhibition in assay [1] amounted to 80.9%; with Glycine max, 2.3%. Moreover, the Activity in assay [5] came out at 0%; in assay [2], 40.8%; in assay [6], 78.7%; in assay [7] it was 50%; in assay [8], 0%; in assay [4], 6.3%. In addition, the IC50 in [3] came to 456 µM.

As for `COc1cc(OC)c2c(c1)O/C(=C\c1ccc(C)cc1)C2=O`, the inhibition in assay [1] was determined as 72%; in the assay on Glycine max, 0%. In addition, the Activity in assay [5] worked out at 0%; in [2], 29.2%; in [6], 100%; in [7] it was 97.4%; in [8], 0%; in assay [4] it was 8.5%.

For the compound `COc1cc(OC)c2c(c1)O/C(=C\c1ccc(Cl)cc1)C2=O`, the inhibition in [1] was 82.9%; in the assay with Glycine max, 7.8%. Further, the Activity is 0% in assay [5]; 20.8% in [2]; 91.5% in assay [6]; 84.2% in assay [7]; 0% in [8]; 6.3% in [4].

As to `COCOc1cc(O)c(C(=O)/C=C/c2ccc(OCOC)c(OCOC)c2)c(OCOC)c1`, the inhibition in assay [1] came to 77.1%; with Glycine max, 14.1%. The Activity in [5] was determined as 5.6%; in [2] it was 65.4%; in [6], 100%; in [7], 50%; in assay [8], 0%; in assay [4], 42.6%.

For the compound `CC1=C(/C=C/C(C)=C/C=C/C(C)=C/C=C/C=C(C)/C=C/C=C(C)/C=C/C2=C(C)CCCC2(C)C)C(C)(C)CCC1` [BETA CAROTENE], the IC50 in assay [3] is 16.9 µM.

Take `COc1ccc(/C=C2\Oc3ccccc3C2=O)cc1OC` [3',4'-DIMETHOXY-AURONE]: the inhibition in assay [1] stood at 53.3%. Besides, the Activity in [6] was 76.7%; in assay [7], 97.4%. Besides, the IC50 in [3] amounted to 44 µM.

Take `COCOc1cc(OCOC)c2c(c1)O/C(=C\c1ccc(OCOC)c(OCOC)c1)C2=O`: the inhibition in the assay with Glycine max was determined as 0%.

Take `Cc1c(C)c2c(c(C)c1O)CCC(C)(C(=O)O)O2` (centres undefined): the inhibition in assay [1] is 63%. In addition, the Activity in assay [6] was 73.4%.

Turning to `O=C1/C(=C/c2ccc(O)c(O)c2)Oc2cc(O)cc(O)c21`, the inhibition came out at 77.8% in [1] and 0% in the assay with Glycine max. The Activity amounted to 97.7% in [2] and 84.9% in [4].

Regarding `O=c1c(O)c(-c2ccc(O)c(O)c2)oc2cc(O)cc(O)c12` [QUERCETIN], in [3], the IC50 came to 162 µM.
